# Experimental data reported in ChEMBL document CHEMBL1649230, “Aryl rhodanines specifically inhibit staphylococcal and enterococcal biofilm formation” (Antimicrob Agents Chemother, 2009).
# System: Staphylococcus aureus
# Experiment: Antimicrobial activity against Staphylococcus aureus ATCC 35556 assessed as inhibition of bacterial biofilm formation after 18 hrs by broth microdilution method in presence of 5 ug/ml fibronectin
# Format: functional
# Summary of the method: (§1)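 Polystyrene 96-well wells precoated with 100 μl fibronectin or fibrinogen (0–20 μg protein/ml) for 24 h at 4°C. Wells then washed with sterile water. The standard MBIC biofilm assay followed: 0.5× TSB with 1% glucose, 2% DMSO, 18 h at 37°C, crystal violet read at OD600.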
row,Compound,MBIC [µM]
1,CCOc1cc(/C=C2\SC(=S)N(c3cccnc3)C2=O)ccc1O,12.5
2,C=CCOc1cc(/C=C2\SC(=S)N(c3ccc(F)cc3)C2=O)ccc1O,3.125

# System: Staphylococcus epidermidis
# Experiment: Antimicrobial activity against coagulase-negative Staphylococcus epidermidis isolate WTBF-47 assessed as inhibition of bacterial biofilm after 18 hrs by broth microdilution method
# Format: functional
# Summary of the method: (§2)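 Static biofilm in tissue culture-treated polystyrene 96-well plates in 0.5× TSB with 1% glucose. Overnight culture diluted 1:100 gives about 5 × 10^6 cells/well. Compound 2-fold series, final 0.2–100 μM, 2% DMSO. Incubated 18 h at 37°C. Washed, heat-fixed 60°C for 60 min, stained with 0.06% crystal violet, read at OD600. MBIC is the lowest concentration giving ≥80% inhibition versus untreated. Geometric mean of ≥3 independent experiments.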
row,Compound,MBIC [µM]
1,CCOc1cc(/C=C2\SC(=S)N(c3cccnc3)C2=O)ccc1O,12.5
2,C=CCOc1cc(/C=C2\SC(=S)N(c3ccc(F)cc3)C2=O)ccc1O,29.7

# System: Staphylococcus aureus
# Experiment: Antimicrobial activity against Staphylococcus aureus ATCC 35556 assessed as inhibition of bacterial biofilm after 18 hrs by broth microdilution method
# Format: functional
# Summary of the method: as §2
row,Compound,MBIC [µM]
1,CCOc1cc(/C=C2\SC(=S)N(c3cccnc3)C2=O)ccc1O,10.5
2,C=CCOc1cc(/C=C2\SC(=S)N(c3ccc(F)cc3)C2=O)ccc1O,2.6

# System: Enterococcus faecalis
# Experiment: Antimicrobial activity against Enterococcus faecalis isolate F177 on medical grade silicone disk assessed as inhibition of bacterial biofilm after 18 hrs by broth microdilution method
row,Compound,MBIC90 [µM]
1,CCOc1cc(/C=C2\SC(=S)N(c3cccnc3)C2=O)ccc1O,19.8
2,C=CCOc1cc(/C=C2\SC(=S)N(c3ccc(F)cc3)C2=O)ccc1O,100

# System: Escherichia coli
# Experiment: Antimicrobial activity against Escherichia coli ATCC 25922 assessed as inhibition of bacterial biofilm after 18 hrs by broth microdilution method
# Format: functional
# Summary of the method: (§3)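 Polystyrene plates with breathable lids in 1× TSB (0.25% glucose), 37°C for 18 h. Biofilms form at the air-liquid interface. Stained with crystal violet, dye eluted with 30% acetic acid, OD read. Compound 2-fold series, final 0.2–100 μM in 2% DMSO. MBIC taken at ≥80% inhibition versus untreated. Geometric mean of ≥3 experiments.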
row,Compound,MBIC
1,CCOc1cc(/C=C2\SC(=S)N(c3cccnc3)C2=O)ccc1O,>=100 uM
2,C=CCOc1cc(/C=C2\SC(=S)N(c3ccc(F)cc3)C2=O)ccc1O,>=100 uM

# System: Enterococcus faecalis
# Experiment: Antimicrobial activity against vancomycin-resistant Enterococcus faecalis ATCC 51299 assessed as inhibition of bacterial biofilm after 18 hrs by broth microdilution method
# Format: functional
# Summary of the method: (§4)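 Biofilm MBIC on tissue culture-treated polystyrene 96-well plates. Twofold dilutions, 0.2 to 100 μM final, with 2% DMSO final. Inoculum was an overnight culture diluted 1:100 (~5 × 10^6 cells/well) in 0.5× TSB plus 1% glucose, grown 18 h at 37°C. Wells washed, heat-fixed 60°C 60 min, stained with 0.06% crystal violet, OD600 read. MBIC is the lowest concentration giving ≥80% inhibition versus untreated; geometric mean of ≥3 experiments.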
row,Compound,MBIC [µM]
1,CCOc1cc(/C=C2\SC(=S)N(c3cccnc3)C2=O)ccc1O,8.8

# System: Staphylococcus aureus
# Experiment: Antimicrobial activity against Staphylococcus aureus ATCC 35556 assessed as inhibition of bacterial biofilm formation after 18 hrs by broth microdilution method in presence of 2 ug/ml fibrinogen
# Format: functional
# Summary of the method: as §1
row,Compound,MBIC [µM]
1,CCOc1cc(/C=C2\SC(=S)N(c3cccnc3)C2=O)ccc1O,12.5
2,C=CCOc1cc(/C=C2\SC(=S)N(c3ccc(F)cc3)C2=O)ccc1O,3.125

# System: Enterococcus faecium
# Experiment: Antimicrobial activity against vancomycin-resistant Enterococcus faecium isolate EF208 assessed as inhibition of bacterial biofilm after 18 hrs by broth microdilution method
# Format: functional
# Summary of the method: as §4
row,Compound,MBIC [µM]
1,CCOc1cc(/C=C2\SC(=S)N(c3cccnc3)C2=O)ccc1O,15.7
2,C=CCOc1cc(/C=C2\SC(=S)N(c3ccc(F)cc3)C2=O)ccc1O,35.4

# System: Staphylococcus aureus
# Experiment: Antimicrobial activity against methicillin-susceptible Staphylococcus aureus on medical grade silicone disk assessed as inhibition of bacterial biofilm after 18 hrs by broth microdilution method
# Format: functional
# Summary of the method: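 S. aureus ATCC 35556 biofilms were grown on autoclaved medical-grade silicone disks fixed in 24-well plates. The inoculum was a 1:100 dilution of an overnight culture in 0.5× TSB with 1% glucose, with compound at 0× to 8× MBIC and 2% DMSO final, in at least three wells. Plates were held about 18 h at 37°C, water-washed, heat-fixed at 60°C for 60 min, and stained with 0.06% CV. CV was eluted in 30% acetic acid and read at OD600, averaging three disks; runs were repeated ≥3 times.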
row,Compound,MBIC90 [µM]
1,CCOc1cc(/C=C2\SC(=S)N(c3cccnc3)C2=O)ccc1O,25
2,C=CCOc1cc(/C=C2\SC(=S)N(c3ccc(F)cc3)C2=O)ccc1O,100

# System: Staphylococcus aureus
# Experiment: Antimicrobial activity against Staphylococcus aureus NCTC 8325 on medical grade silicone disk assessed as inhibition of bacterial biofilm after 18 hrs by broth microdilution method
row,Compound,MBIC90 [µM]
1,CCOc1cc(/C=C2\SC(=S)N(c3cccnc3)C2=O)ccc1O,25
2,C=CCOc1cc(/C=C2\SC(=S)N(c3ccc(F)cc3)C2=O)ccc1O,100

# System: Enterococcus faecalis
# Experiment: Antimicrobial activity against vancomycin-resistant Enterococcus faecalis isolate F317 assessed as inhibition of bacterial biofilm after 18 hrs by broth microdilution method
# Format: functional
# Summary of the method: as §4
row,Compound,MBIC [µM]
1,CCOc1cc(/C=C2\SC(=S)N(c3cccnc3)C2=O)ccc1O,15.7
2,C=CCOc1cc(/C=C2\SC(=S)N(c3ccc(F)cc3)C2=O)ccc1O,100

# System: Staphylococcus aureus
# Experiment: Antimicrobial activity against Staphylococcus aureus ATCC 35556 assessed as inhibition of bacterial biofilm formation after 18 hrs by broth microdilution method in presence of 20 ug/ml fibronectin
# Format: functional
# Summary of the method: as §1
row,Compound,MBIC [µM]
1,CCOc1cc(/C=C2\SC(=S)N(c3cccnc3)C2=O)ccc1O,12.5
2,C=CCOc1cc(/C=C2\SC(=S)N(c3ccc(F)cc3)C2=O)ccc1O,3.125

# System: Staphylococcus epidermidis
# Experiment: Antimicrobial activity against Staphylococcus epidermidis 1457 on medical grade silicone disk assessed as inhibition of bacterial biofilm after 18 hrs by broth microdilution method
# Format: functional
row,Compound,MBIC90 [µM]
1,CCOc1cc(/C=C2\SC(=S)N(c3cccnc3)C2=O)ccc1O,35.4
2,C=CCOc1cc(/C=C2\SC(=S)N(c3ccc(F)cc3)C2=O)ccc1O,59.5

# System: Staphylococcus epidermidis
# Experiment: Antimicrobial activity against coagulase-negative Staphylococcus epidermidis isolate WTBF-40 assessed as inhibition of bacterial biofilm after 18 hrs by broth microdilution method
# Format: functional
# Summary of the method: as §2
row,Compound,MBIC [µM]
1,CCOc1cc(/C=C2\SC(=S)N(c3cccnc3)C2=O)ccc1O,35.4
2,C=CCOc1cc(/C=C2\SC(=S)N(c3ccc(F)cc3)C2=O)ccc1O,50

# System: Staphylococcus aureus
# Experiment: Antimicrobial activity against hospital acquired methicillin-resistant Staphylococcus aureus isolate 47263 assessed as inhibition of bacterial biofilm after 18 hrs by broth microdilution method
# Format: functional
# Summary of the method: as §4
row,Compound,MBIC [µM]
1,C=CCOc1cc(/C=C2\SC(=S)N(c3ccc(F)cc3)C2=O)ccc1O,8.8

# System: Staphylococcus aureus
# Experiment: Antimicrobial activity against hospital acquired methicillin-resistant Staphylococcus aureus isolate 1094 assessed as inhibition of bacterial biofilm after 18 hrs by broth microdilution method
# Format: functional
# Summary of the method: as §4
row,Compound,MBIC [µM]
1,CCOc1cc(/C=C2\SC(=S)N(c3cccnc3)C2=O)ccc1O,25
2,C=CCOc1cc(/C=C2\SC(=S)N(c3ccc(F)cc3)C2=O)ccc1O,100

# System: Staphylococcus aureus
# Experiment: Antimicrobial activity against community-acquired Staphylococcus aureus MW2 on medical grade silicone disk assessed as inhibition of bacterial biofilm after 18 hrs by broth microdilution method
# Format: functional
row,Compound,MBIC90 [µM]
1,CCOc1cc(/C=C2\SC(=S)N(c3cccnc3)C2=O)ccc1O,25
2,C=CCOc1cc(/C=C2\SC(=S)N(c3ccc(F)cc3)C2=O)ccc1O,100

# System: Staphylococcus aureus
# Experiment: Antimicrobial activity against community acquired methicillin-resistant Staphylococcus aureus isolate 24209 assessed as inhibition of bacterial biofilm after 18 hrs by broth microdilution method
# Format: functional
# Summary of the method: as §4
row,Compound,MBIC [µM]
1,CCOc1cc(/C=C2\SC(=S)N(c3cccnc3)C2=O)ccc1O,25
2,C=CCOc1cc(/C=C2\SC(=S)N(c3ccc(F)cc3)C2=O)ccc1O,100

# System: Staphylococcus aureus
# Experiment: Antimicrobial activity against Staphylococcus aureus ATCC 35556 assessed as inhibition of bacterial biofilm formation after 18 hrs by broth microdilution method in presence of 10 ug/ml fibrinogen
# Format: functional
# Summary of the method: as §1
row,Compound,MBIC [µM]
1,CCOc1cc(/C=C2\SC(=S)N(c3cccnc3)C2=O)ccc1O,12.5
2,C=CCOc1cc(/C=C2\SC(=S)N(c3ccc(F)cc3)C2=O)ccc1O,3.125

# System: Enterococcus faecium
# Experiment: Antimicrobial activity against vancomycin-resistant Enterococcus faecium isolate F1181 assessed as inhibition of bacterial biofilm after 18 hrs by broth microdilution method
# Format: functional
# Summary of the method: as §4
row,Compound,MBIC
1,CCOc1cc(/C=C2\SC(=S)N(c3cccnc3)C2=O)ccc1O,>=100 uM
2,C=CCOc1cc(/C=C2\SC(=S)N(c3ccc(F)cc3)C2=O)ccc1O,>=100 uM

# System: Enterococcus gallinarum
# Experiment: Antimicrobial activity against vancomycin-resistant Enterococcus gallinarum isolate 2392 on medical grade silicone disk assessed as inhibition of bacterial biofilm after 18 hrs by broth microdilution method
# Format: functional
# Summary of the method: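 Medical-grade silicone disks glued to 24-well plate bottoms. Compound added to a 1:100 overnight-culture inoculum (0.5× TSB, 1% glucose) at 2% DMSO final; ≥3 wells each, ~18 h at 37°C. Washed with water, heat-fixed 60°C 60 min, stained with 0.06% crystal violet, eluted with 30% acetic acid, OD600 read. Repeated ≥3 times.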
row,Compound,MBIC90 [µM]
1,C=CCOc1cc(/C=C2\SC(=S)N(c3ccc(F)cc3)C2=O)ccc1O,100

# System: Staphylococcus aureus
# Experiment: Antimicrobial activity against Staphylococcus aureus ATCC 35556 assessed as inhibition of bacterial biofilm formation after 18 hrs by broth microdilution method in presence of 5 ug/ml fibrinogen
# Format: functional
# Summary of the method: as §1
row,Compound,MBIC [µM]
1,CCOc1cc(/C=C2\SC(=S)N(c3cccnc3)C2=O)ccc1O,12.5
2,C=CCOc1cc(/C=C2\SC(=S)N(c3ccc(F)cc3)C2=O)ccc1O,3.125

# System: Staphylococcus aureus
# Experiment: Antimicrobial activity against community acquired methicillin-resistant Staphylococcus aureus isolate 38230 assessed as inhibition of bacterial biofilm after 18 hrs by broth microdilution method
# Format: functional
# Summary of the method: as §4
row,Compound,MBIC [µM]
1,CCOc1cc(/C=C2\SC(=S)N(c3cccnc3)C2=O)ccc1O,19.8
2,C=CCOc1cc(/C=C2\SC(=S)N(c3ccc(F)cc3)C2=O)ccc1O,35.4

# System: Pseudomonas aeruginosa
# Experiment: Antimicrobial activity against Pseudomonas aeruginosa PAO1 assessed as inhibition of bacterial biofilm after 18 hrs by broth microdilution method
# Format: functional
# Summary of the method: as §3
row,Compound,MBIC
1,CCOc1cc(/C=C2\SC(=S)N(c3cccnc3)C2=O)ccc1O,>=100 uM
2,C=CCOc1cc(/C=C2\SC(=S)N(c3ccc(F)cc3)C2=O)ccc1O,>=100 uM

# System: Staphylococcus aureus
# Experiment: Antimicrobial activity against community acquired methicillin-resistant Staphylococcus aureus isolate 49404 assessed as inhibition of bacterial biofilm after 18 hrs by broth microdilution method
# Format: functional
# Summary of the method: as §4
row,Compound,MBIC [µM]
1,CCOc1cc(/C=C2\SC(=S)N(c3cccnc3)C2=O)ccc1O,31.5
2,C=CCOc1cc(/C=C2\SC(=S)N(c3ccc(F)cc3)C2=O)ccc1O,15.7

# System: Staphylococcus epidermidis
# Experiment: Antimicrobial activity against coagulase-negative Staphylococcus epidermidis isolate WTBF-41 assessed as inhibition of bacterial biofilm after 18 hrs by broth microdilution method
# Format: functional
# Summary of the method: as §4
row,Compound,MBIC [µM]
1,CCOc1cc(/C=C2\SC(=S)N(c3cccnc3)C2=O)ccc1O,17.7
2,C=CCOc1cc(/C=C2\SC(=S)N(c3ccc(F)cc3)C2=O)ccc1O,17.7
